Most compounds without a hit are left out; they make up all but 2.8% or so of the library.
PAFAH2 FP inh = PAFAH2 enzyme inhibitors, primary screen, biochemical, fluorescence polarization, human | Platelet-activating factor acetylhydrolase 2, cytoplasmic (Homo sapiens), Q99487 | recombinant PAFAH2, FP-rhodamine activity probe | inhibition, % at 3.39 µM | 340,000 compounds, 0.99% hits | AID 492956, 2010;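 active = inhibition above the mean over all tested compounds plus 3 SD, cut at about 30% in these data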;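 also: inhibitors block probe labeling of enzyme so polarization drops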
PAFAH1B3 FP inh = PAFAH1B3 enzyme inhibitors, primary screen, biochemical, fluorescence polarization, human | Platelet-activating factor acetylhydrolase IB subunit alpha1 (Homo sapiens), Q15102 | recombinant PAFAH1B3, FP-rhodamine probe | inhibition, % at 3.39 µM | 340,000 compounds, 0.28% hits;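 active = inhibition above the screen-wide average of all tested compounds plus 3 SD, cut at about 25% in these data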
ABHD4 inh = ABHD4 inhibitors, primary screen, biochemical, fluorescence polarization, mouse; AID 720543, 2013; inhibition, % at 8.92 µM; 370,000 compounds, 0.54% hits; purified mABHD4, FP-Rh probe fluorescence polarization; (Lyso)-N-acylphosphatidylethanolamine lipase (Mus musculus), Q8VD66;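 active = inhibition exceeding the mean over every tested compound plus 3 SD, cut at about 30% in these data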
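Test system: mouse ABHD4 enzyme, wild type. Reagent: FP-Rh fluorescent activity-based probe, added after compound pre-incubation. Timing: pre-incubation 45 min, probe exposure 60 min, at 25 °C. Technique: FP readout, ex 525 nm / em 598 nm. Benchmarks: high control S159A mutant with DMSO, low control median of compound wells.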
PAFAH1B2 inh = PAFAH1B2 enzyme inhibitors, primary screen, biochemical, fluorescence polarization, human. Platelet-activating factor acetylhydrolase IB subunit alpha2 (Homo sapiens), P68402. recombinant PAFAH1B2, FP-rhodamine activity probe. inhibition, % at 3.39 µM. 340,000 compounds, 1.2% hits. AID 492953, 2010;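 active = inhibition above the mean of all tested compounds plus 3 SD, cut at about 24% in these data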
pPAFAH FP inh = pPAFAH enzyme inhibitors, primary screen, biochemical, fluorescence polarization, human; Platelet-activating factor acetylhydrolase (Homo sapiens), Q13093; recombinant pPAFAH, FP-rhodamine probe fluorescence polarization; inhibition, % at 3.39 µM; 330,000 compounds, 1.5% hits;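 active = inhibition above the mean inhibition across the screen plus 3 SD, cut at about 25% in these data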;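 also: inhibitors block binding of the rhodamine activity-based probe so polarization drops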
HTRA1 inhibitor = HTRA1 serine protease inhibitors, primary screen, biochemical, fluorescence polarization, HTS; inhibition, % at 5.96 µM; 340,000 compounds, 0.5% hits; Q92743; recombinant HTRA1, FP-rhodamine activity-based probe; in the data active = inhibition above about 36%
Target sequence (Q92743 whole entry, looked up): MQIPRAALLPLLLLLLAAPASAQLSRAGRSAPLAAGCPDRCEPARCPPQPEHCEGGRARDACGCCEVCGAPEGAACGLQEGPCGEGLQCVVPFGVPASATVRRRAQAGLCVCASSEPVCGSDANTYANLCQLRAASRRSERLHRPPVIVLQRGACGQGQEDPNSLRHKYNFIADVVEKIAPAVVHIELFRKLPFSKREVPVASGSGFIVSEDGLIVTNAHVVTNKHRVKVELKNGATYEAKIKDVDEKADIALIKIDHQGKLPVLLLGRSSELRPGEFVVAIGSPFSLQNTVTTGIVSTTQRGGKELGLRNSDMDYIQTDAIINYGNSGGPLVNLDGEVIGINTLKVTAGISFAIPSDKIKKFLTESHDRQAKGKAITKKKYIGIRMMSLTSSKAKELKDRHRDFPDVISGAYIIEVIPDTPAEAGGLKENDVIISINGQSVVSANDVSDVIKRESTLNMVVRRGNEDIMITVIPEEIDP
A number is an active result; i = inactive; nt = not tested or not shown.

SMILES | PAFAH2 FP inh | PAFAH1B3 FP inh | ABHD4 inh | PAFAH1B2 inh | pPAFAH FP inh | HTRA1 inhibitor
CC(C)C[C@H](NC1(C(=O)NCCc2c[nH]c3ccccc23)CCN(C)CC1)C(=O)NCCCc1ccccc1 | nt | nt | i | nt | nt | nt
C=CCNC(=O)c1onc(CSc2ccccc2)c1C(=O)NCC=C | i | i | i | i | i | i
Cc1cc(C)c(NS(=O)(=O)c2ccccc2)c(C)c1 | i | i | i | i | nt | i
Oc1ccc(N=C/C=C/c2cccc(Br)c2)cc1-c1nc2ccccc2s1 | i | i | nt | i | 37 | 44
CC1CCN(CC(=O)Nc2ccc(S(=O)(=O)N3CCC(C)CC3)cc2)CC1 | i | i | i | 29 | i | i
O=C(Nc1ccc(F)cc1)Nc1c(-c2ccc(C(F)(F)F)cc2)nc2ncccn12 | nt | nt | i | nt | nt | nt
Cc1ccc(-c2nn3c(C)nnc3c3ccccc23)cc1S(=O)(=O)NC(C)c1ccccc1 (stereo not drawn) | i | i | i | 26 | i | i
CC(NCc1ccco1)C(=O)N1CCN(c2cccc(C(F)(F)F)c2)CC1 (stereo not drawn) | nt | nt | i | nt | nt | nt
COc1ccc(CCNC(=O)c2cc3c(C)nn(-c4ccccc4)c3s2)cc1OC | nt | nt | i | nt | nt | nt
CC1CCc2c(sc(NS(=O)(=O)c3ccccc3)c2C(=O)OC(C)C)C1 (stereo not drawn) | i | i | i | i | 25 | i
OCc1nc2ccccc2n1CCCOc1ccc(Br)cc1 | i | i | i | i | 31 | i
Cc1ccccc1-c1cc2nc(-c3ccc([N+](=O)[O-])cc3)cc(=O)n2[nH]1 | i | i | i | i | i | i
Cc1ccc2c(c1)C(CS(=O)(=O)NCc1ccc(F)cc1)NC2 (stereo not drawn) | nt | nt | i | nt | nt | nt
Cc1onc(-c2ccccc2Cl)c1C(=O)NCCn1c(C)cc2ccccc21 | i | i | nt | i | i | 48
COC(=O)[C@]12C[C@H](CC(=O)NCc3ccccc3)C(=O)N(Cc3ccc(Cl)cc3Cl)C1=C[C@H](C(C)(C)C)O[C@@H]2C | nt | nt | i | nt | nt | nt
O=C(NCCN1CCC(Cc2ccccc2)CC1)C1CCCN(S(=O)(=O)c2ccc(Br)s2)C1 (stereo not drawn) | nt | nt | i | nt | nt | nt
Cc1ccc(C)c(S(=O)(=O)N2CCN(C(=O)c3ccc(N4CCCC4)c([N+](=O)[O-])c3)CC2)c1 | i | i | i | i | 25 | i
Cc1ccn2cc(CCNS(=O)(=O)c3ccc([N+](=O)[O-])cc3)nc2c1 | i | i | i | i | 30 | i
Cc1ccc(CN=C2NC(=O)C(CC(=O)NCCc3ccccc3)S2)cc1 (stereo not drawn) | i | i | nt | 42 | i | i
COC(=O)c1sccc1NC(=O)CC1C(=O)NCCN1C(=O)Nc1ccccc1 (stereo not drawn) | i | i | i | i | i | i
CC(=O)NCCC(=O)Nc1ncc(S(=O)(=O)c2ccc([N+](=O)[O-])cc2)s1 | i | i | i | 26 | i | i
O=C(CCC(=O)N1CCSc2ccccc21)NCc1ccc(Cl)cc1 | i | i | i | 25 | i | i
CCN(CC)c1ccc(NC2CC(=O)N(CCc3ccc(OC)cc3)C2=O)cc1 (stereo not drawn) | i | i | i | i | 28 | 54
C[C@H]1COc2cc(N3CCCC3)ccc2S(=O)(=O)N1C | nt | nt | i | nt | nt | nt
CCOC(=O)c1cnc2ccc(C)cc2c1N(C)Cc1ccccc1 | i | i | i | i | 25 | i
SMILES | PAFAH2 FP inh | PAFAH1B3 FP inh | ABHD4 inh | PAFAH1B2 inh | pPAFAH FP inh | HTRA1 inhibitor
COc1cc(NC(=O)C2CCCN(S(=O)(=O)c3ccc(C)cc3)C2)cc(OC)c1 (stereo not drawn) | nt | nt | i | nt | nt | nt
C#CCNC(=O)C[C@H]1C(=O)N(Cc2ccc(OC)cc2)C2=CCCCC[C@@]21C(=O)OC | nt | nt | i | nt | nt | nt
CC(=O)C[C@@H](O)CC(=O)[C@H]1OC(=O)CCCCCCCCc2ccccc21 | i | i | i | 43 | i | i
Cc1cc(N(C)C)ccc1[N+](=O)[O-] | i | i | i | i | i | i
O=C(Nc1cccc(F)c1)O[C@@H]1CC[C@@]23CCCN2C(=O)CCC[C@H]3C1 | nt | nt | i | nt | nt | nt
O=C(CCNC(=O)c1ccc(Cl)cc1)NCc1cccc(C(F)(F)F)c1 | i | i | i | 25 | i | i
O=C(COC(=O)c1ccc(F)c(S(=O)(=O)N2CCOCC2)c1)NCc1ccc(Cl)cc1 | i | i | i | i | i | i

Screening data (PubChem)
